The text below walks through data of ChEMBL document CHEMBL4732100, “Water-soluble inhibitors of ABCG2 (BCRP) - A fragment-based and computational approach” (Eur J Med Chem, 2021).

The IC50 is the concentration needed to halve the response being measured.

Values after ≈ are worked out from the molar mass of the structure shown.

Data set [1] addresses T1, Broad substrate specificity ATP-binding cassette transporter ABCG2 (Homo sapiens, UniProt Q9UNQ0).
T1 sequence (Q9UNQ0 whole entry): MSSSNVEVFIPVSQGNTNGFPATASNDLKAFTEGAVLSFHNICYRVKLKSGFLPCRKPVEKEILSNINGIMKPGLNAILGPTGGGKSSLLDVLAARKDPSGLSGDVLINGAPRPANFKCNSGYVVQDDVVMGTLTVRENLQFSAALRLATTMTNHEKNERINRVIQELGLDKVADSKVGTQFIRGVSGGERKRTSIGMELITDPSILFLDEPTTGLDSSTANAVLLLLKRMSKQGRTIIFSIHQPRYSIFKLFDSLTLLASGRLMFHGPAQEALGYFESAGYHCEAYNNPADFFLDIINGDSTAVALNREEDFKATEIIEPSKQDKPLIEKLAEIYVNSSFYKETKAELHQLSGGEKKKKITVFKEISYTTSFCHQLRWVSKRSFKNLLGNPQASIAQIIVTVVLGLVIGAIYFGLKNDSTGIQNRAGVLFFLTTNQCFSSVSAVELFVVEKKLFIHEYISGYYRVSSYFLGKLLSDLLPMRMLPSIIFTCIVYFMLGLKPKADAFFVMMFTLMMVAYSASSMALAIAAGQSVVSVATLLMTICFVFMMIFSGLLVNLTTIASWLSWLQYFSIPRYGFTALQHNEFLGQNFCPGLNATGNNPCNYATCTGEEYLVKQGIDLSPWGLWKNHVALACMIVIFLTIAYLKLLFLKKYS
The data set can be described thus: Inhibition of human ABCG2 in human MCF7/Topo cells assessed as accumulation of substrate Hoechst […] stain measured after 2 hrs by fluorometric microplate reader assay. Particulars: read-out: IC50; call rule not given here. It is filed as cell-based.

Data set [2] addresses T2, ABCG2 (Homo sapiens, UniProt Q9UNQ0).
T2 sequence (Q9UNQ0 whole entry): T1 sequence (Q9UNQ0 whole entry)
The data set can be described thus: Inhibition of human ABCG2 in human MCF7/Topo cells assessed as accumulation of substrate Hoechst […] stain at 10 uM measured after 2 hrs by fluorometric microplate reader assay relative to FTC. It is filed as cell-based. Particulars: read-out: Imax.

Data set [3] has as its target ATP-dependent translocase ABCB1 (Homo sapiens, UniProt P08183). Nature of the data set: Inhibition of ABCB1 in human KB-V1 cells assessed as accumulation of substrate calcein-AM stain measured after 10 mins by fluorometric microplate reader assay. It is filed as cell-based. In short, it runs like this:
(§1)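 KB-V1 cells (ABCB1-overexpressing KB variant) kept under 330 nM vinblastine. Calcein-AM accumulation read by fluorescence after intracellular cleavage to calcein. Compounds tested up to 100 µM. Inhibition is normalized to 10 µM tariquidar set to 100% (Imax). Mean ± SEM from ≥3 experiments in triplicate.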

For a further data set, the target named is ABCB1 (Homo sapiens, UniProt P08183). Nature of the data set: Inhibition of ABCB1 in human KB-V1 cells assessed as accumulation of substrate calcein-AM stain at 10 uM measured after 10 mins by fluorometric microplate reader assay relative to Tariquidar. It counts as cell-based. The settings on record: probe calcein-AM, read-out: Imax. In short, it runs like this: as §1
ABCB1, sequence (P08183 whole entry): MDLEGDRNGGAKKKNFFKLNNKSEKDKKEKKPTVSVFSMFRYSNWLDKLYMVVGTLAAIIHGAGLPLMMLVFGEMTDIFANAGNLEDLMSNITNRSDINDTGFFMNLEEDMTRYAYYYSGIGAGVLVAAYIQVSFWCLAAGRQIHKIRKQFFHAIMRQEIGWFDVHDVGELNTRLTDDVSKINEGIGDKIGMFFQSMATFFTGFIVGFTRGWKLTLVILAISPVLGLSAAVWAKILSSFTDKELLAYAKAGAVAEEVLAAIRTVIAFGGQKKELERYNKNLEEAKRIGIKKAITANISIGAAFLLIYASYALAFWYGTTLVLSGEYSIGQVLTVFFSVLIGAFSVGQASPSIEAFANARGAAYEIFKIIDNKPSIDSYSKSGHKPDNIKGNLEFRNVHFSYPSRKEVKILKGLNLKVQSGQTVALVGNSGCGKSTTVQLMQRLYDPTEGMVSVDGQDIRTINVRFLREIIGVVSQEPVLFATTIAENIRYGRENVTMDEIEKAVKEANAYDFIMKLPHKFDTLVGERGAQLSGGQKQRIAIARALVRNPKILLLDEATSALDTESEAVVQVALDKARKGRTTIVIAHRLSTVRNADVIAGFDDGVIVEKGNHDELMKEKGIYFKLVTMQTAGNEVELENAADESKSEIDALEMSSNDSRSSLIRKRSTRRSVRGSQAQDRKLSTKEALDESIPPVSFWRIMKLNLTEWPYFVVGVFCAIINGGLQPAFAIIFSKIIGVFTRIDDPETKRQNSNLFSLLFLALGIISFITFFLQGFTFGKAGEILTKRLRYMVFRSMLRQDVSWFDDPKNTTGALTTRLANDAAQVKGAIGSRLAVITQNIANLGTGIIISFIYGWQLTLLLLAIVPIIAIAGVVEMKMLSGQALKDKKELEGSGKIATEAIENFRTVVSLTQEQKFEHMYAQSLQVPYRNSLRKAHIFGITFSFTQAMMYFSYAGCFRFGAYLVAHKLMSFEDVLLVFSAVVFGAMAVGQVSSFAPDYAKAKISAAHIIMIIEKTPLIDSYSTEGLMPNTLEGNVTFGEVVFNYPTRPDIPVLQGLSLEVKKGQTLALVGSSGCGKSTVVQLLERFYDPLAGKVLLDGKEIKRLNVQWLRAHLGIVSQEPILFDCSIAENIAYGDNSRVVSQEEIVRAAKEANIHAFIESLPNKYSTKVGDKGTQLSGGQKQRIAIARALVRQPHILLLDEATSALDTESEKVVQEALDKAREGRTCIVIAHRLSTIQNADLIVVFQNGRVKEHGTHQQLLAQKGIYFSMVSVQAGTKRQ

Data set [4] is described as follows: Inhibition of human ABCC1 expressed in MDCK-MRP1 cells assessed as accumulation of substrate calcein-AM stain measured after 1 hr by fluorometric microplate reader assay. It is filed as cell-based, Canis lupus familiaris. In a few lines: (§2)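 MDCK.2 cells transfected with human ABCC1 (MDCK.2-MRP1), trypsinized with 2X trypsin/EDTA for 30 min. Calcein-AM accumulation measured fluorometrically. Compounds tested up to 100 µM. Inhibition is normalized to 30 µM reversan set to 100% (Imax). Mean ± SEM from ≥3 experiments in triplicate.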

A further data set has as its system MDCK-MRP1. The data set can be described thus: Inhibition of human ABCC1 expressed in MDCK-MRP1 cells assessed as accumulation of substrate calcein-AM stain at 30 uM measured after 1 hr by fluorometric microplate reader assay relative to Reversan. It is filed as cell-based. Particulars: Canis lupus familiaris. In a few lines: as §2
Data set [5] in a line: Cytotoxicity against human MCF7/Topo cells assessed as inhibition of cell proliferation at 1 uM measured by crystal violet based microplate reader assay. In a few lines: (§3)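 MCF-7/Topo cells grown in DMEM/High with 2% (v/v) 200 mM L-glutamine and 10% FCS at 37 °C, 5% CO2, kept under 550 nM topotecan. Long-term incubation with inhibitor. Value given as corrected T/C = (T−C0)/(C−C0)·100 from absorbance; cytocidal effect (T−C0)/C0·100 when T<C0. Mean ± SEM of two to three experiments, each in octuplicate.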

The nature of data set [6]: Thermodynamic solubility of compound in PBS at pH 7.4 […] by shake-flask method. It is filed as physicochemical. The settings on record: buffer.
Data set [7] can be described thus: Kinetic solubility of compound in PBS at pH 7.4 measured after 2 hrs by turbidimetric measurement. Particulars: read-out: Kinetic_solubility.
The target in data set [8] is T2, ABCG2. The data set can be described thus: Substrate activity at ABCG2 in human MCF7/Topo cells assessed as increase in ATPase activity measured after 1 hr by colorimetric assay relative to sulfasalazine. It is filed as cell-based. Particulars: read-out: Imax. In short, it runs like this:
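Membranes prepared from MCF-7/Topo cells: homogenized in TMEP buffer pH 7 with protease inhibitors, 500 g spin, then 100,000 g for 1 h. Released inorganic phosphate read by molybdenum blue reaction. Basal activity set to 0% and 30 µM sulfasalazine to 100%. Concentration-response data; mean ± SEM of ≥3 experiments in triplicate.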

Data set [9] in a line: Stability of compound in human plasma at 200 uM measured up to 24 hrs by HPLC-MS analysis. It counts as ADME, cell-free. In short, it runs like this:
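Compound from 10 mM DMSO stock incubated in human CPD plasma at 37 °C for up to 24 h. Samples filtered (0.2 µm). Analyzed by RP-HPLC on a C8 column with acetonitrile/0.05% aq TFA gradient 20:80→95:5 over 12 min and UV detection at 220 nm. HPLC-MS run at 0 h and 24 h.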

Data set [10] is described as follows: Cytotoxicity against human MCF7/Topo cells assessed as inhibition of cell proliferation at 10 uM measured by crystal violet based microplate reader assay. In a few lines: as §3

ATP-dependent translocase ABCB1, sequence (P08183 whole entry): as above

Regarding `CCC(=O)c1ccc(-c2cn(CCN3CCOCC3)nn2)cc1NC(=O)c1cc(=O)c2ccccc2o1`, the IC50 was 312 nM in data set [1], 1340 nM in [3] (read-out: IC50) and 2080 nM in data set [4] (read-out: IC50). On ABCG2 [2], the Emax at 2 h, 10 µM worked out at 95%. In addition, on ABCB1, the Emax at 10 min, 10 µM was 92%. In addition, the Imax with MDCK-MRP1 was 66%. Moreover, in [5], the Activity result is listed as “Non-Toxic”. In [6], this molecule displayed a Therm_solubility of 0.999 µM. For the same molecule, in data set [7], the solubility kinetic at 2 h came out at 10 µM (≈ 5.02 µg/mL).

As to `Cc1ccc(-c2cn(CCN3CCCC3)nn2)c(NC(=O)c2cc(=O)c3ccccc3o2)c1`, the IC50 is 109 nM in data set [1], “Not Active” in data set [3] (kb-v1) and “Not Active” in [4]. Also, at ABCG2 [2], the Emax at 2 h, 10 µM was determined as 103%. Moreover, at ABCG2 [8], the Emax at 1 h came to 29%. In data set [9], the Stabilty entry was “Stable”. The same molecule yielded a Therm_solubility in [6] of 1.228 µM. Moreover, the solubility kinetic at 2 h in data set [7] came to 7 µM (≈ 3.1 µg/mL).

On to `Cc1ccc(-c2cn(CCN3CCOCC3)nn2)c(NC(=O)c2cc(=O)c3ccccc3o2)c1`, for which the IC50 was 188 nM in data set [1], above 1600 nM in [3] (read-out: IC50) and above 1470 nM in [4] (read-out: IC50). Further, at ABCG2 [2], the Emax at 2 h, 10 µM amounted to 108%. In addition, at ABCB1, the Emax at 10 min, 10 µM is above 13%. The Imax in the data set with MDCK-MRP1 was above 22%. Besides, the Activity result in data set [10] was “Non-Toxic”. Besides, at ABCG2 [8], the Emax at 1 h amounted to 46%. This molecule also returned a Therm_solubility in data set [6] of 1.144 µM. Moreover, the solubility kinetic at 2 h in [7] is 10 µM (≈ 4.6 µg/mL).
